ChEMBL document CHEMBL4052644, “Synthesis of novel benzylidene analogues of betulinic acid as potent cytotoxic agents” (Eur J Med Chem, 2017)

Legend:
PC-3 [1] = assay: Growth inhibition of human PC3 cells at 10 uM after 48 hrs by SRB assay relative to control; type: functional; settings: PC-3, 48 h, read-out: GI
In short: (§1)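 Primary SRB screen of every compound at a single concentration of 10 µM. Growth inhibition is expressed relative to control.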

A549 [2] = assay: Growth inhibition of human A549 cells at 10 uM after 48 hrs by SRB assay relative to control; type: functional; settings: A549, 48 h, read-out: GI; in short: as §1
MIA PaCa-2 [3] = assay: Growth inhibition of human MIAPaCa2 at 10 uM after 48 hrs by SRB assay relative to control; type: functional; settings: MIA PaCa-2, 48 h, read-out: GI; in short: as §1
A549 [4] = assay: Cytotoxicity against human A549 cells assessed as reduction in cell viability after 48 hrs by SRB assay; type: functional, cell-based; settings: A549, 48 h
In short: (§2)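 SRB assay. Compounds active at 10 µM in the primary screen were retested at 1, 2.5 and 5 µM, and IC50 was calculated from these concentrations. The normal breast epithelial line fR2 was tested alongside the cancer lines.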

[5] = Selectivity index, ratio of IC50 for human FR2 cells to IC50 for human PC3 cells; type: functional
In short: (§3)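 Selectivity index is the IC50 in normal breast epithelial fR2 cells divided by the IC50 in each cancer line. All IC50 values come from the SRB assay.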

HCT-116 [6] = assay: Cytotoxicity against human HCT116 cells assessed as reduction in cell viability after 48 hrs by SRB assay; type: functional, cell-based; settings: HCT-116, 48 h; in short: as §2
MIA PaCa-2 [7] = assay: Cytotoxicity against human MIAPaCa2 cells assessed as reduction in cell viability after 48 hrs by SRB assay; type: functional, cell-based; settings: MIA PaCa-2, 48 h; in short: as §2
[8] = Selectivity index, ratio of IC50 for human FR2 cells to IC50 for human MCF7 cells; type: functional; in short: as §3
[9] = Selectivity index, ratio of IC50 for human FR2 cells to IC50 for human HCT116 cells; type: functional; in short: as §3
HCT-116 [10] = assay: Growth inhibition of human HCT116 cells at 10 uM after 48 hrs by SRB assay relative to control; type: functional; settings: HCT-116, 48 h, read-out: GI; in short: as §1
[11] = Selectivity index, ratio of IC50 for human FR2 cells to IC50 for human A549 cells; type: functional; in short: as §3
[12] = Selectivity index, ratio of IC50 for human FR2 cells to IC50 for human MIAPaCa2 cells; type: functional; in short: as §3
[13] = Cytotoxicity against human FR2 cells assessed as reduction in cell viability after 48 hrs by SRB assay; type: cell-based; settings: FR2, 48 h; in short: as §2
MCF7 [14] = assay: Cytotoxicity against human MCF7 cells assessed as reduction in cell viability after 48 hrs by SRB assay; type: functional, cell-based; settings: MCF7, 48 h; in short: as §2
MCF7 [15] = assay: Growth inhibition of human MCF7 cells at 10 uM after 48 hrs by SRB assay relative to control; type: functional; settings: MCF7, 48 h, read-out: GI; in short: as §1
PC-3 [16] = assay: Cytotoxicity against human PC3 cells assessed as reduction in cell viability after 48 hrs by SRB assay; type: functional, cell-based; settings: PC-3, 48 h; in short: as §2

Compound | inhibition of growth at 10 µM (PC-3 [1]) [%] | inhibition of growth at 10 µM (A549 [2]) [%] | inhibition of growth at 10 µM (MIA PaCa-2 [3]) [%] | IC50 (A549 [4]) [µM] | Ratio IC50 [5] | IC50 (HCT-116 [6]) [µM] | IC50 (MIA PaCa-2 [7]) [µM] | Ratio IC50 [8] | Ratio IC50 [9] | inhibition of growth at 10 µM (HCT-116 [10]) [%] | Ratio IC50 [11] | Ratio IC50 [12] | IC50 [13] [µM] | IC50 (MCF7 [14]) [µM] | inhibition of growth at 10 µM (MCF7 [15]) [%] | IC50 (PC-3 [16]) [µM]
C=C(C)[C@@H]1CC[C@]2(C(=O)O)CC[C@]3(C)[C@H](CC[C@@H]4[C@@]5(C)C/C(=C\c6ccc(OC)cc6)[C@H](O)C(C)(C)[C@@H]5CC[C@]43C)[C@@H]12 | 52 | 54 | 67 | 4.3 | 2.914 | 4.9 | 6.4 | 3.126 | 4.402 | 63 | 5.016 | 3.37 | 21.6 | 6.9 | 69 | 7.4
C=C(C)[C@@H]1CC[C@]2(C(=O)O)CC[C@]3(C)[C@H](CC[C@@H]4[C@@]5(C)C/C(=C\c6ccc(F)cc6)[C@H](O)C(C)(C)[C@@H]5CC[C@]43C)[C@@H]12 | 48 | 59 | 78 | 4 | – | 1.5 | 1.21 | 12.22 | 9.62 | 67 | 3.6 | 8.702 | 14.4 | 1.18 | 77 | > 10
C=C(C)[C@@H]1CC[C@]2(C(=O)O)CC[C@]3(C)[C@H](CC[C@@H]4[C@@]5(C)C/C(=C\c6ccc(OC)cc6)C(=O)C(C)(C)[C@@H]5CC[C@]43C)[C@@H]12 | 81 | 94 | 71 | 5.1 | 3.522 | 5.4 | 7.07 | 3.522 | 4.435 | 69 | 4.696 | 3.387 | 23.9 | 6.8 | 88 | 6.8
C=C(C)[C@@H]1CC[C@]2(C(=O)O)CC[C@]3(C)[C@H](CC[C@@H]4[C@@]5(C)C/C(=C\c6ccc(Br)o6)C(=O)C(C)(C)[C@@H]5CC[C@]43C)[C@@H]12 | 79 | 91 | 75 | 2.9 | 2.389 | 2.9 | 5.2 | 2.432 | 4.696 | 87 | 4.69 | 2.619 | 13.6 | 5.6 | 92 | 5.7
C=C(C)[C@@H]1CC[C@]2(C(=O)O)CC[C@]3(C)[C@H](CC[C@@H]4[C@@]5(C)C/C(=C\c6ccc([N+](=O)[O-])cc6)C(=O)C(C)(C)[C@@H]5CC[C@]43C)[C@@H]12 | 37 | 82 | 61 | 1.5 | – | 1.4 | 6.5 | 4.525 | 10.02 | 75 | 9.353 | 2.158 | 14 | 3.1 | 83 | > 10
C=C(C)[C@@H]1CC[C@]2(C(=O)O)CC[C@]3(C)[C@H](CC[C@@H]4[C@@]5(C)C/C(=C\c6cccc7ccccc67)[C@H](O)C(C)(C)[C@@H]5CC[C@]43C)[C@@H]12 | 36 | 36 | 62 | > 10 | – | 3.6 | 7.09 | 1.338 | 2.788 | 55 | – | 1.416 | 10 | 7.5 | 64 | > 10
C=C(C)[C@@H]1CC[C@]2(C(=O)O)CC[C@]3(C)[C@H](CC[C@@H]4[C@@]5(C)C/C(=C\c6ccccc6Br)C(=O)C(C)(C)[C@@H]5CC[C@]43C)[C@@H]12 | 77 | 90 | 81 | 6.1 | 2.497 | 4.3 | 4.04 | 2.464 | 4.413 | 86 | 3.111 | 4.698 | 19 | 7.7 | 80 | 7.6
C=C(C)[C@@H]1CC[C@]2(C(=O)O)CC[C@]3(C)[C@H](CC[C@@H]4[C@@]5(C)C/C(=C\c6ccc(F)c(Br)c6)C(=O)C(C)(C)[C@@H]5CC[C@]43C)[C@@H]12 | 71 | 89 | 82 | 3.9 | 5.881 | 5.8 | 6.9 | 6.671 | 8.132 | 89 | 12.09 | 6.836 | 47.2 | 7.07 | 85 | 8.02
C=C(C)[C@@H]1CC[C@]2(C(=O)O)CC[C@]3(C)[C@H](CC[C@@H]4[C@@]5(C)C/C(=C\c6ccccc6Br)[C@H](O)C(C)(C)[C@@H]5CC[C@]43C)[C@@H]12 | 19 | 47 | 49 | > 10 | – | > 10 | 9.6 | 2.642 | – | 43 | – | 2.257 | 21.7 | 8.2 | 57 | > 10
C=C(C)[C@@H]1CC[C@]2(C(=O)O)CC[C@]3(C)[C@H](CC[C@@H]4[C@@]5(C)C/C(=C\c6cccc(Br)c6)[C@H](O)C(C)(C)[C@@H]5CC[C@]43C)[C@@H]12 | 59 | 90 | 22 | 3.6 | 2.72 | > 10 | 14.4 | 1.86 | – | 46 | 4.16 | 1.041 | 15 | 8.06 | 65 | 5.5
C=C(C)[C@@H]1CC[C@]2(C(=O)O)CC[C@]3(C)[C@H](CC[C@@H]4[C@@]5(C)C/C(=C\c6ccc(Br)cc6)C(=O)C(C)(C)[C@@H]5CC[C@]43C)[C@@H]12 | 66 | 72 | 27 | 1.71 | 1.267 | 4.4 | > 10 | 1.481 | 2.39 | 61 | 6.15 | – | 10.5 | 7.1 | 68 | 8.3
